Results reported in article PMC9401513 (Clinical Cancer Research, 2021).

What was measured:
[1] = target: CYP3A4 (Homo sapiens, UniProt P08684); experiment: Drug-drug interaction substudy with multiple-dose fluconazole; assay type: in vivo; settings: PF-06647020 co-administered with multiple-dose fluconazole, 11 patients
In short: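 Single-dose test ADC was given alone in cycle 1 (reference) and co-administered with multiple-dose fluconazole in cycle 2 (test). Unconjugated payload exposure was measured as dose-normalized AUCinf and Cmax from noncompartmental analysis. Results were expressed as ratios of adjusted geometric means with 90% confidence intervals.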

[2] = tested on: advanced TNBC; experiment: Objective tumor response by RECIST v1.1, TNBC; assay type: in vivo, human; settings: every 3 weeks
In short: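 Investigators assessed tumor response by RECIST v1.1 every 6 weeks (every-3-weeks cohorts) or every 8 weeks (every-2-weeks cohorts). CR and PR in expansion cohorts were confirmed by repeat assessment at least 4 weeks later, and ORR was calculated. NSCLC patients were preselected for moderate-to-high tumor PTK7 by IHC. Later TNBC patients were preselected for moderately high-to-high PTK7. Ovarian cancer patients were platinum-resistant and not preselected.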

[3] = Immunogenicity: anti-drug antibodies and neutralizing antibodies; assay type: in vivo, human
In short: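 Anti-drug antibodies were measured by a validated electrochemiluminescent assay. Samples were taken on days 1 and 15 of cycle 1, day 1 of each later cycle, and at end of treatment. ADA-positive samples were tested for neutralizing antibodies by a validated competitive ligand-binding electrochemiluminescent method.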

[4] = tested on: patients with advanced solid tumors; experiment: Adverse events graded by NCI-CTCAE v4.03 in phase I patients; assay type: in vivo, human
In short: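 Test compound was given by IV infusion over about 60 min every 3 weeks in sequential dose-escalation cohorts to adults with advanced solid tumors (ECOG 0–1). Adverse events were graded by NCI-CTCAE v4.03 over all cycles and tabulated as treatment-related by dose level. G-CSF was permitted after cycle 1. Antiemetics and corticosteroids were given at the physician's discretion.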

[5] = 0.2 mg/kg every 3 weeks, all cycles, 2 evaluable pts
[6] = 0.5 mg/kg every 3 weeks, all cycles, 2 evaluable pts
[7] = 1.25 mg/kg every 3 weeks, all cycles, 2 evaluable pts
[8] = 2.1 mg/kg every 3 weeks, all cycles, 4 evaluable pts
[9] = 2.8 mg/kg every 3 weeks, all cycles, 96 evaluable pts
[10] = 3.7 mg/kg every 3 weeks, all cycles, 6 evaluable pts
[11] = every 3 weeks, all cycles, N = 112

Chain of CYP3A4 (P08684 whole entry): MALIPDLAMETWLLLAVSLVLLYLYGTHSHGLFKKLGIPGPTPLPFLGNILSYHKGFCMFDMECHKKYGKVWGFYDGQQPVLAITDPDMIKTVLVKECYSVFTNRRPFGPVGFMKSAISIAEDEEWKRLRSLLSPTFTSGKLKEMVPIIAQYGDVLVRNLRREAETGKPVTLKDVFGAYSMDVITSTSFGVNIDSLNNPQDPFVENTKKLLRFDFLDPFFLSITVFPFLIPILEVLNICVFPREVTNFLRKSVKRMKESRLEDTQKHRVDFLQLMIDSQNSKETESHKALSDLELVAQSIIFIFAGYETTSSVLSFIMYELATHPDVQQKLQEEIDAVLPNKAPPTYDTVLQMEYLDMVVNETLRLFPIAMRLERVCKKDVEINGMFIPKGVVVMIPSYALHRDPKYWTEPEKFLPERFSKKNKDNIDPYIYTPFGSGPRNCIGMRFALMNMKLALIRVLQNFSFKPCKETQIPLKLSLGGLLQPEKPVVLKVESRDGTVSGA

B1: cofetuzumab pelidotin (conjugate, chains of the INN, looked up)
VH: QVQLVQSGPEVKKPGASVKVSCKASGYTFTDYAVHWVRQAPGKRLEWIGVISTYNDYTYNNQDFKGRVTMTRDTSASTAYMELSRLRSEDTAVYYCARGNSYFYALDYWGQGTSVTVSS
VL: EIVLTQSPATLSLSPGERATLSCRASESVDSYGKSFMHWYQQKPGQAPRLLIYRASNLESGIPARFSGSGSGTDFTLTISSLEPEDFAVYYCQQSNEDPWTFGGGTKLEIK
modifications: auristatin-0101 payload, vc linker
[1]
  impact of fluconazole co-administration on overall exposure: did not have a notable impact
[2]; N = 29
  CR: 0 N
  PR: 6 N
[2]; N = 29, (95% CI)
  ORR: 21 (8–40) %
  mDOR: 4.3 (1.3–10.2) mo
  mPFS: 1.5 (1.4–4.3) mo
[3]; every 2 weeks cohorts
  patients with ADA at baseline (not boosted by treatment): 4%
[3]; every 2 weeks, 25 evaluable patients
  patients with treatment-induced ADA and NAb: 4%
[3]; every 2 weeks, one patient, day 1 cycle 4, resolved same day
  infusion-related reaction in ADA-positive patient: grade 2 IRR
[3]; every 3 weeks, 108 evaluable patients
  patients positive for treatment-induced ADA: 10.2%
[4]; [5]
  Number of AEs (TRAEs): 1 n (%)
  Pts discontinued due to AEs (TRAEs): 0 n (%)
  Pts with AEs (TRAEs): 1 (50.0) n (%)
  Pts with G3/G4 AEs (TRAEs): 1 (50.0) n (%)
  Pts with SAEs (TRAEs): 0 n (%)
  Pts with dose reduction and temporary discontinuation due to AEs (TRAEs): 0 n (%)
  Pts with dose reduction due to AEs (TRAEs): 0 n (%)
  Pts with temporary discontinuation due to AEs (TRAEs): 0 n (%)
[4]; [6]
  Number of AEs (TRAEs): 1 n (%)
  Pts discontinued due to AEs (TRAEs): 0 n (%)
  Pts with AEs (TRAEs): 1 (50.0) n (%)
  Pts with G3/G4 AEs (TRAEs): 0 n (%)
  Pts with SAEs (TRAEs): 0 n (%)
  Pts with dose reduction and temporary discontinuation due to AEs (TRAEs): 0 n (%)
  Pts with dose reduction due to AEs (TRAEs): 0 n (%)
  Pts with temporary discontinuation due to AEs (TRAEs): 0 n (%)
[4]; [7]
  Number of AEs (TRAEs): 6 n (%)
  Pts discontinued due to AEs (TRAEs): 0 n (%)
  Pts with AEs (TRAEs): 1 (50.0) n (%)
  Pts with G3/G4 AEs (TRAEs): 0 n (%)
  Pts with SAEs (TRAEs): 0 n (%)
  Pts with dose reduction and temporary discontinuation due to AEs (TRAEs): 0 n (%)
  Pts with dose reduction due to AEs (TRAEs): 0 n (%)
  Pts with temporary discontinuation due to AEs (TRAEs): 0 n (%)
[4]; [8]
  Number of AEs (TRAEs): 28 n (%)
  Pts discontinued due to AEs (TRAEs): 1 (25.0) n (%)
  Pts with AEs (TRAEs): 4 (100.0) n (%)
  Pts with G3/G4 AEs (TRAEs): 0 n (%)
  Pts with SAEs (TRAEs): 1 (25.0) n (%)
  Pts with dose reduction and temporary discontinuation due to AEs (TRAEs): 0 n (%)
  Pts with dose reduction due to AEs (TRAEs): 0 n (%)
  Pts with temporary discontinuation due to AEs (TRAEs): 0 n (%)
[4]; [9]
  Number of AEs (TRAEs): 475 n (%)
  Pts discontinued due to AEs (TRAEs): 2 (2.1) n (%)
  Pts with AEs (TRAEs): 84 (87.5) n (%)
  Pts with G3/G4 AEs (TRAEs): 40 (41.7) n (%)
  Pts with SAEs (TRAEs): 9 (9.4) n (%)
  Pts with dose reduction and temporary discontinuation due to AEs (TRAEs): 3 (3.1) n (%)
  Pts with dose reduction due to AEs (TRAEs): 7 (7.3) n (%)
  Pts with temporary discontinuation due to AEs (TRAEs): 16 (16.7) n (%)
[4]; [10]
  Number of AEs (TRAEs): 27 n (%)
  Pts discontinued due to AEs (TRAEs): 0 n (%)
  Pts with AEs (TRAEs): 5 (83.3) n (%)
  Pts with G3/G4 AEs (TRAEs): 3 (50.0) n (%)
  Pts with SAEs (TRAEs): 0 n (%)
  Pts with dose reduction and temporary discontinuation due to AEs (TRAEs): 1 (16.7) n (%)
  Pts with dose reduction due to AEs (TRAEs): 0 n (%)
  Pts with temporary discontinuation due to AEs (TRAEs): 0 n (%)
[4]; all patients, every 3 weeks and every 2 weeks cohorts
  patients reporting headache after infusion on cycle 1, day 1 or 2: 29 patients
[4]; every 2 weeks, N = 25
  grade 1–2 peripheral sensory neuropathy: 20%
  grade 3 peripheral sensory neuropathy: 8%
  patients discontinued because of a TRAE: 4%
  patients with dose reduction: 16%
  patients with grade ≥ 3 all-cause AEs: 72%
  temporary discontinuations due to TRAEs: 44%
  treatment-related grade 3–4 neutropenia: 24%
[4]; every 2 weeks, N = 25, disease progression
  patients died on study: 16%
[4]; every 3 weeks and every 2 weeks
  deaths because of a treatment-related AE: None of the patients died because of a treatment-related AE
[4]; every 3 weeks or every 2 weeks
  treatment-emergent, all-cause AEs: all patients
[4]; every 3 weeks regimen
  treatment-related grade 5 AEs: ^aNo treatment-related grade 5 AEs were observed with the every 3 weeks regimen.
[4]; every 3 weeks, N = 112
  febrile neutropenia: 2.7%
  grade ≥ 3 treatment-related neutropenia: 25%
  patients discontinued because of a TRAE: 2.7%
  patients with dose reduction: 6.3%
  patients with grade ≥ 3 all-cause AEs: 79.4%
  temporary discontinuations due to TRAEs: 14.3%
  treatment-related peripheral sensory neuropathy (all grade 1 or 2): 12.5%
[4]; every 3 weeks, N = 112, mostly disease progression
  patients died on study: 15.2%
[4]; [11]
  TRAE Alopecia, Grade 1: 13 (11.6) n (%)
  TRAE Alopecia, Grade 2: 33 (29.5) n (%)
  TRAE Alopecia, Grade 3: 0 n (%)
  TRAE Alopecia, Grade 4: 0 n (%)
  TRAE Alopecia, Total: 46 (41.1) n (%)
  TRAE Arthralgia, Grade 1: 16 (14.3) n (%)
  TRAE Arthralgia, Grade 2: 2 (1.8) n (%)
  TRAE Arthralgia, Grade 3: 1 (0.9) n (%)
  TRAE Arthralgia, Grade 4: 0 n (%)
  TRAE Arthralgia, Total: 19 (17.0) n (%)
  TRAE Decreased appetite, Grade 1: 11 (9.8) n (%)
  TRAE Decreased appetite, Grade 2: 7 (6.3) n (%)
  TRAE Decreased appetite, Grade 3: 0 n (%)
  TRAE Decreased appetite, Grade 4: 0 n (%)
  TRAE Decreased appetite, Total: 18 (16.1) n (%)
  TRAE Diarrhea, Grade 1: 8 (7.1) n (%)
  TRAE Diarrhea, Grade 2: 8 (7.1) n (%)
  TRAE Diarrhea, Grade 3: 1 (0.9) n (%)
  TRAE Diarrhea, Grade 4: 0 n (%)
  TRAE Diarrhea, Total: 17 (15.2) n (%)
  TRAE Fatigue, Grade 1: 19 (17.0) n (%)
  TRAE Fatigue, Grade 2: 19 (17.0) n (%)
  TRAE Fatigue, Grade 3: 3 (2.7) n (%)
  TRAE Fatigue, Grade 4: 0 n (%)
  TRAE Fatigue, Total: 41 (36.6) n (%)
  TRAE Headache, Grade 1: 13 (11.6) n (%)
  TRAE Headache, Grade 2: 19 (17.0) n (%)
  TRAE Headache, Grade 3: 5 (4.5) n (%)
  TRAE Headache, Grade 4: 0 n (%)
  TRAE Headache, Total: 37 (33.0) n (%)
  TRAE Myalgia, Grade 1: 11 (9.8) n (%)
  TRAE Myalgia, Grade 2: 3 (2.7) n (%)
  TRAE Myalgia, Grade 3: 1 (0.9) n (%)
  TRAE Myalgia, Grade 4: 0 n (%)
  TRAE Myalgia, Total: 15 (13.4) n (%)
  TRAE Nausea, Grade 1: 28 (25.0) n (%)
  TRAE Nausea, Grade 2: 21 (18.8) n (%)
  TRAE Nausea, Grade 3: 1 (0.9) n (%)
  TRAE Nausea, Grade 4: 0 n (%)
  TRAE Nausea, Total: 50 (44.6) n (%)
  TRAE Neutropenia, Grade 1: 0 n (%)
  TRAE Neutropenia, Grade 2: 4 (3.6) n (%)
  TRAE Neutropenia, Grade 3: 17 (15.2) n (%)
  TRAE Neutropenia, Grade 4: 11 (9.8) n (%)
  TRAE Neutropenia, Total: 32 (28.6) n (%)
  TRAE Peripheral sensory neuropathy, Grade 1: 7 (6.3) n (%)
  TRAE Peripheral sensory neuropathy, Grade 2: 7 (6.3) n (%)
  TRAE Peripheral sensory neuropathy, Grade 3: 0 n (%)
  TRAE Peripheral sensory neuropathy, Grade 4: 0 n (%)
  TRAE Peripheral sensory neuropathy, Total: 14 (12.5) n (%)
  TRAE Vomiting, Grade 1: 10 (8.9) n (%)
  TRAE Vomiting, Grade 2: 14 (12.5) n (%)
  TRAE Vomiting, Grade 3: 4 (3.6) n (%)
  TRAE Vomiting, Grade 4: 0 n (%)
  TRAE Vomiting, Total: 28 (25.0) n (%)
